We go through 12 compounds from ChEMBL document CHEMBL1806391, “Synthesis and biological evaluation of novel 5-alkyl-2-arylthio-6-((3,4-dihydroquinolin-1(2H)-yl)methyl)pyrimidin-4(3H)-ones as potent non-nucleoside HIV-1 reverse transcriptase inhibitors” (Bioorg Med Chem, 2011).

By CC50 is commonly meant the concentration at which the toxic effect on the cells reaches its halfway point. Broadly, the IC50 is the concentration that gives 50% inhibition. Low values mean inhibition by little substance, high ones a need for much substance. One may read the EC50 as the concentration at which the effect is half-maximal.

Data set [1] can be described thus: Cytotoxic activity against human MT4 cells assessed as viability of mock-infected cells after 5 days by MTT assay. The data set is classed as cell-based. The gist of the method:
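Mock-infected, exponentially growing MT-4 cells (6 × 10⁵ cells/mL) were exposed to serial fivefold compound dilutions in triplicate wells. After 5 days, viability was read by MTT formazan absorbance at 540 and 690 nm. CC₅₀ is the concentration that lowered OD540 of the mock-infected control by 50%, using the median OD of three wells.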

The target of data set [2] is Human immunodeficiency virus type 1 reverse transcriptase (Human immunodeficiency virus 1, UniProt Q72547). The data set can be described thus: Inhibition of HIV1 wild type RT using poly(rA)/oligo(dT)15 homopolymer template after 1 hrs by ELISA. In short, it runs like this: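 Wild-type HIV-1 RT was run on a poly(rA)/oligo(dT)₁₅ template, with oligo(dT) immobilized on plates and biotin-dUTP incorporated, 1 h at 37 °C. After Tris-HCl pH 7.5 washes, incorporated biotin was detected colorimetrically by streptavidin–alkaline phosphatase with PNPP (1 mg/mL, pH 9.5), 30 min at 37 °C, stopped with 0.5 M NaOH.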
In general terms: ELISA stands for enzyme-linked immunosorbent assay.

Data set [3] concerns Human immunodeficiency virus 2. The data set can be described thus: Antiviral activity against Human immunodeficiency virus 2 ROD infected in human MT4 cells assessed as inhibition of viral replication. Particulars: ISOLATE ROD. Format: functional, organism-based. In short, it runs like this:
(§1)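 MT-4 cells, spun 5 min at 1000 rpm, were resuspended at 6 × 10⁵ cells/mL and infected with HIV-1 IIIB or HIV-2 ROD. Compounds were added at the start in serial fivefold dilutions, in triplicate wells. Viability was read by MTT reduction at 540 and 690 nm five days post-infection. EC₅₀ is the concentration giving 50% protection from viral cytopathic effect, using the median OD of three wells.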

In data set [4] the test system is Human immunodeficiency virus 1. The data set can be described thus: Antiviral activity against wild type Human immunodeficiency virus 1 3B infected in human MT4 cells assessed as protection against virus-induced cytotoxicity after 5 days by MTT assay. The data set is classed as functional, organism-based. Particulars: MT4, 120 h. The gist of the method:
as §1
(In general: Tetrazolium dyes change colour on reduction, which living cells bring about.)

Data set [5] deals with Human immunodeficiency virus 2. The data set can be described thus: Antiviral activity against wild type Human immunodeficiency virus 2 ROD infected in human MT4 cells assessed as protection against virus-induced cytotoxicity after 5 days by MTT assay. Particulars: Human immunodeficiency virus 2, ISOLATE ROD, MT4, 120 h. Format: functional, organism-based. The gist of the method: as §1

Data set [6] is described as follows: Selectivity index, ratio of CC50 for human MT4 cells to EC50 for wild type Human immunodeficieny virus 1 3B infected in human MT4 cells. The data set is classed as toxicity, cell-based. The following applies: read-out: Ratio CC50/EC50. In short, it runs like this: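 SI is CC₅₀ in mock-infected MT-4 cells divided by EC₅₀ against HIV-1 IIIB, both from 5-day MTT assays in triplicate wells.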

The source made the active and inactive calls. The calls are words filed in the database; no cut-off is given here.

On to `CCc1c(CN2CCCc3ccccc32)nc(SCC(=O)c2ccccc2)[nH]c1=O`, for which the CC50 at 120 h in data set [1] is 298 µM. The same compound came in with a concentration for half-maximal inhibition (IC50) in data set [2] of 30.7 µM. Moreover, the inhibition entry in data set [3] is “inactive”. Also, the figures for the EC50 in data set [4] and in data set [5] were 0.24 µM and above 298 µM, respectively. For the same compound, the selectivity ratio in data set [6] was 1220.

With `O=C(CSc1nc(CN2CCCc3ccccc32)cc(=O)[nH]1)c1ccc(Cl)cc1`, the CC50 at 120 h in data set [1] was 75.6 µM. For the same compound, the inhibition entry in data set [3] was “inactive”. Also, the EC50 in data set [4] and in data set [5] was above 75.6 µM in each case. For the same compound, the selectivity ratio in data set [6] is below 1.

For the compound `Cc1ccc(C(=O)CSc2nc(CN3CCCc4ccccc43)cc(=O)[nH]2)cc1`, in data set [1], the CC50 at 120 h came out at 156 µM. For the same compound, the inhibition entry in data set [3] is “inactive”. The values for the EC50 in data set [4] and in data set [5] were 28 µM and above 156 µM, respectively. Further, the selectivity ratio in data set [6] was found to be 6.

As to `CCc1c(CN2CCCc3ccccc32)nc(SCc2ccccc2)[nH]c1=O`, in data set [1], the CC50 at 120 h worked out at 4.8 µM. Also, the inhibition entry in data set [3] is “inactive”. Also, the concentration giving a half-maximal response (EC50) in data set [4] and in data set [5] was above 4.8 µM throughout. Further, in data set [6], the selectivity ratio is below 1.

As to `Cc1c(CN2CCCc3ccccc32)nc(SCc2ccc(F)cc2)[nH]c1=O`, the CC50 at 120 h in data set [1] came out at 8.67 µM. Besides, in data set [3], the inhibition entry is “inactive”. For the same compound, the EC50 in data set [4] and in data set [5] was above 8.67 µM each time. For the same compound, the selectivity ratio in data set [6] was below 1.

For the compound `Cc1ccc(C(=O)CSc2nc(CN3CCCc4ccccc43)c(C)c(=O)[nH]2)cc1`, in data set [1], the CC50 at 120 h stood at 62.4 µM. The inhibition entry in data set [3] was “inactive”. The results for the EC50 in data set [4] and in data set [5] were 1.95 µM and above 62.4 µM, respectively. Moreover, the selectivity ratio in data set [6] amounted to 32.

In the case of `CCc1c(CN2CCCc3ccccc32)nc(SCC(=O)c2ccc(OC)cc2)[nH]c1=O`, the half-maximal cytotoxic concentration (CC50) at 120 h in data set [1] amounted to 61.8 µM. The inhibition entry in data set [3] is “inactive”. The EC50 is 0.38 µM in data set [4] and above 61.8 µM in data set [5]. The selectivity ratio in data set [6] amounted to 164.

In the case of `Cc1c(CN2CCCc3ccccc32)nc(SCc2ccccc2)[nH]c1=O`, the CC50 at 120 h in data set [1] is 6.69 µM. Also, the inhibition entry in data set [3] was “inactive”. In addition, the EC50 in data set [4] and in data set [5] was above 6.69 µM each time. Further, in data set [6], the selectivity ratio was below 1.

Regarding `Cc1c(CN2CCCc3ccccc32)nc(SCC(=O)c2ccccc2)[nH]c1=O`, in data set [1], the CC50 at 120 h came out at 12.2 µM. In data set [3], the inhibition entry was “inactive”. Moreover, the EC50 was 0.39 µM in data set [4] and above 12.2 µM in data set [5]. Moreover, the selectivity ratio in data set [6] is 31.

Turning to `Cc1ccc(CSc2nc(CN3CCCc4ccccc43)c(C)c(=O)[nH]2)cc1`, the CC50 at 120 h in data set [1] is at least 86.2 µM. The inhibition entry in data set [3] was “inactive”. The 50% effective concentration (EC50) was at least 86.2 µM in data set [4] and above 86.2 µM in data set [5]. Besides, the selectivity ratio in data set [6] was at most 1.

`CCc1c(CN2CCCc3ccccc32)nc(SCc2ccc(C#N)cc2)[nH]c1=O`: the CC50 at 120 h in data set [1] is 59.7 µM. In addition, the inhibition result in data set [3] is “inactive”. For the same compound, the results for the EC50 in data set [4] and in data set [5] were 0.48 µM and above 59.7 µM, respectively. In addition, the selectivity ratio in data set [6] was 125.

As for `Cc1c(CN2CCCc3ccccc32)nc(SCC(=O)c2ccc(F)cc2)[nH]c1=O`, in data set [1], the CC50 at 120 h turned out to be 15.4 µM. Besides, in data set [3], the inhibition result is “inactive”. In addition, the concentration giving a half-maximal response (EC50) in data set [4] is 0.46 µM; in data set [5], above 15.4 µM. Besides, the selectivity ratio in data set [6] came out at 34.
